Laboratory results taken from ChEMBL document CHEMBL3259700, “2-Amino-1,3,4-thiadiazoles in the 7-hydroxy-N-neopentyl spiropiperidine indolinyl series as potent P2Y1 receptor antagonists” (Bioorg Med Chem Lett, 2014).

Assays:
[1] = Antiplatelet activity in human platelet-rich plasma assessed as inhibition of ADP-induced platelet aggregation in presence of 10 uM ADP
[2] = Antiplatelet activity in human platelet-rich plasma assessed as inhibition of ADP-induced platelet aggregation in presence of 2.5 uM ADP
[3] = Oral bioavailability in rat at 0.5 mg/kg; type: ADME, organism-based; conditions: in vivo
Method in brief: (§1)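 Cassette PK in rats, 0.5 mg/kg iv and 0.5 mg/kg p.o., vehicle 70% water, 10% ethanol, 10% cremophor, 10% N,N-dimethylacetamide; plasma trough concentrations taken 24 h after iv and p.o. dosing.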

[4] = Metabolic stability in human liver microsomes assessed as compound remaining after 10 mins; type: ADME; conditions: read-out: Stability
Method in brief: (§2)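 Test compound incubated 10 min with 0.5 µM rat or human liver microsomes; percentage of parent remaining measured.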

[5] = Total AUC in rat at 0.5 mg/kg, iv; type: ADME, organism-based; set-up: time AUCmax, dose 0.5 mg/kg, route intravenous; conditions: in vivo; method in brief: as §1
[6] = Clearance in rat at 0.5 mg/kg, iv and 0.5 mg/kg, po; type: ADME, organism-based; conditions: in vivo; method in brief: as §1
P2Y purinoceptor 1 [7] = target: T1, P2Y purinoceptor 1 (Homo sapiens, UniProt P47900); assay: Displacement of [33P]2-MeS-ADP from human cloned P2Y1 receptor expressed in HEK293 cells by SPA analysis; type: cell-based
[8] = Trough plasma concentration in rat at 0.5 mg/kg, po after 24 hrs; type: ADME, organism-based; set-up: dose 0.5 mg/kg, route oral; conditions: read-out: Cmin; method in brief: as §1
[9] = Trough plasma concentration in rat at 0.5 mg/kg, iv after 24 hrs; type: ADME, organism-based; set-up: dose 0.5 mg/kg, route intravenous; conditions: read-out: Cmin; method in brief: as §1
[10] = Metabolic stability in rat liver microsomes assessed as compound remaining after 10 mins; type: ADME; conditions: read-out: Stability; method in brief: as §2
[11] = Half life in rat at 0.5 mg/kg, iv and 0.5 mg/kg, po; type: ADME, organism-based; conditions: in vivo; method in brief: as §1
[12] = Volume of distribution at steady state in rat at 0.5 mg/kg, iv and 0.5 mg/kg, po; type: ADME, organism-based; conditions: in vivo, read-out: Vdss; method in brief: as §1
P2Y purinoceptor 1 [13] = target: T1, P2Y purinoceptor 1; assay: Inhibition of P2Y1 receptor in human washed platelets assessed as decrease in 2-methylthio-ADP-induced calcium signal transduction pathway activation by FLIPR assay; type: functional

T1 sequence (P47900 whole entry): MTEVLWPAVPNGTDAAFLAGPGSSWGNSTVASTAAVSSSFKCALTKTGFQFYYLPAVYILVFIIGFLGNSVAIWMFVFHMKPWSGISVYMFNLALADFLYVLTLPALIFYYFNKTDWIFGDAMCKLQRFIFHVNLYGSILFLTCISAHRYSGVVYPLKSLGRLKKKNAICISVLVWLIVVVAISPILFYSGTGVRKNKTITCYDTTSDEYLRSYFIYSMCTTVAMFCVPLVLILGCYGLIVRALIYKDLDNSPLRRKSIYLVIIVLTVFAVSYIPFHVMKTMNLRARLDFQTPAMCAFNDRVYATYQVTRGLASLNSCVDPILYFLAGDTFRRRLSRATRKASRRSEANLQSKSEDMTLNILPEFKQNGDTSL

CC(C)(C)c1ccccc1Oc1ncccc1NC(=O)Nc1ccc(OC(F)(F)F)cc1
IC50 [1]: 11000 nM

CC(C)(C)c1ccccc1Oc1ncccc1Nc1nnc(-c2ccc(C(F)(F)F)cc2)s1
IC50 [2]: 7500 nM

CN(C)CC(C)(C)COc1cccc(-c2sc(Nc3cccnc3Oc3ccccc3C(C)(C)C)nc2C(F)(F)F)c1
IC50 [2]: 5200 nM | IC50 [1]: 57000 nM

CC(C)(C)CN1CCC2(CC1)CN(c1ccccc1NC(=O)Nc1nc3ccc(Cl)nc3s1)c1c(O)ccc(Cl)c12
bioavailability [3]: 36% | remaining at 10 min [4]: 100% | AUC [5]: 1.33 µM·h | clearance [6]: 10 mL/min/kg | Ki (P2Y purinoceptor 1 [7]): 8 nM | concentration at 24 h [8]: 4.1 nM | concentration at 24 h [9]: 10 nM | remaining at 10 min [10]: 86% | half-life [11]: 9.9 h | IC50 [1]: 130 nM | Vd [12]: 5.4 L/kg

CC(C)(C)CN1CCC2(CC1)CN(c1ccccc1Nc1nnc(-c3ccccc3)s1)c1c(O)ccc(C(F)(F)F)c12
Ki (P2Y purinoceptor 1 [7]): 9.6 nM | IC50 (P2Y purinoceptor 1 [13]): 0.19 nM | IC50 [1]: 990 nM

CC(C)(C)CN1CCC2(CC1)CN(c1ccccc1Nc1nc(-c3ccccc3)ns1)c1c(O)ccc(Cl)c12
IC50 (P2Y purinoceptor 1 [13]): 6.4 nM | IC50 [1]: 5400 nM

CC(C)(C)CN1CCC2(CC1)CN(c1ccccc1Nc1nnc(-c3ccccc3)o1)c1c(O)ccc(Cl)c12
Ki (P2Y purinoceptor 1 [7]): 6.2 nM | IC50 (P2Y purinoceptor 1 [13]): 49 nM | IC50 [1]: > 10000 nM

CC(C)(C)CN1CCC2(CC1)CN(c1ccccc1Nc1cc(-c3ccccc3)on1)c1c(O)ccc(Cl)c12
IC50 [1]: 9000 nM

CC(C)(C)CN1CCC2(CC1)CN(c1ccccc1Nc1nc(-c3ccccc3)cs1)c1c(O)ccc(Cl)c12
Ki (P2Y purinoceptor 1 [7]): 20 nM | IC50 (P2Y purinoceptor 1 [13]): 54 nM | IC50 [1]: > 10000 nM

CC(C)(C)CN1CCC2(CC1)CN(c1ccccc1Nc1ncc(-c3ccccc3)s1)c1c(O)ccc(Cl)c12
Ki (P2Y purinoceptor 1 [7]): 17 nM | IC50 (P2Y purinoceptor 1 [13]): 2.3 nM | IC50 [1]: 3700 nM

Cc1ccc(-c2ccc(Nc3ccccc3N3CC4(CCN(CC(C)(C)C)CC4)c4c(Cl)ccc(O)c43)nc2)cc1
Ki (P2Y purinoceptor 1 [7]): 343 nM | IC50 [1]: > 10000 nM

CC(C)(C)CN1CCC2(CC1)CN(c1ccccc1Nc1ccc(-c3ccccc3)nn1)c1c(O)ccc(Cl)c12
Ki (P2Y purinoceptor 1 [7]): 511 nM | IC50 [1]: > 40000 nM

CC(C)(C)CN1CCC2(CC1)CN(c1ccccc1Nc1cnc(-c3ccccc3)cn1)c1c(O)ccc(Cl)c12
Ki (P2Y purinoceptor 1 [7]): 49 nM | IC50 [1]: > 40000 nM

CC(C)(C)CN1CCC2(CC1)CN(c1ccccc1Nc1nnc(-c3ccc(C(F)(F)F)cc3)s1)c1c(O)ccc(C(F)(F)F)c12
bioavailability [3]: 22% | remaining at 10 min [4]: 86% | AUC [5]: 4.63 µM·h | clearance [6]: 4 mL/min/kg | concentration at 24 h [8]: 12 nM | IC50 (P2Y purinoceptor 1 [13]): 0.08 nM | concentration at 24 h [9]: 46 nM | remaining at 10 min [10]: 87% | half-life [11]: 24 h | IC50 [1]: 450 nM | Vd [12]: 6 L/kg

CC(C)(C)CN1CCC2(CC1)CN(c1ccccc1Nc1nnc(-c3ccc(C(C)(C)C)cc3)s1)c1c(O)ccc(C(F)(F)F)c12
bioavailability [3]: 14% | remaining at 10 min [4]: 82% | AUC [5]: 6.96 µM·h | clearance [6]: 1.8 mL/min/kg | concentration at 24 h [8]: 3.6 nM | IC50 (P2Y purinoceptor 1 [13]): 0.21 nM | concentration at 24 h [9]: 54 nM | remaining at 10 min [10]: 84% | half-life [11]: 13 h | IC50 [1]: 870 nM | Vd [12]: 1.2 L/kg

CC(C)(C)CN1CCC2(CC1)CN(c1ccccc1Nc1nnc(-c3ccc(C(C)(C)C)cc3)s1)c1c(O)ccc(C#N)c12
Ki (P2Y purinoceptor 1 [7]): 9.7 nM | IC50 (P2Y purinoceptor 1 [13]): 0.34 nM | IC50 [1]: 1200 nM

COC(=O)c1ccc(O)c2c1C1(CCN(CC(C)(C)C)CC1)CN2c1ccccc1Nc1nnc(-c2ccc(C(C)(C)C)cc2)s1
IC50 (P2Y purinoceptor 1 [13]): 0.32 nM | IC50 [1]: 840 nM

CC(C)(C)CN1CCC2(CC1)CN(c1ccccc1Nc1nnc(-c3ccc(OC(F)(F)F)cc3)s1)c1c(O)ccc(F)c12
Ki (P2Y purinoceptor 1 [7]): 5.3 nM | IC50 (P2Y purinoceptor 1 [13]): 2.7 nM | IC50 [1]: 1600 nM

CC(C)(C)CN1CCC2(CC1)CN(c1ccccc1Nc1nnc(-c3ccc(OC(F)(F)F)cc3)s1)c1c(O)ccc(Cl)c12
bioavailability [3]: 28% | remaining at 10 min [4]: 99% | AUC [5]: 6.21 µM·h | clearance [6]: 2.1 mL/min/kg | concentration at 24 h [8]: 30 nM | IC50 (P2Y purinoceptor 1 [13]): 0.63 nM | concentration at 24 h [9]: 95 nM | remaining at 10 min [10]: 94% | half-life [11]: 12 h | IC50 [1]: 900 nM | Vd [12]: 2.1 L/kg

CC(C)(C)CN1CCC2(CC1)CN(c1ccccc1Nc1nnc(-c3ccccc3Cl)s1)c1c(O)ccc(Cl)c12
IC50 (P2Y purinoceptor 1 [13]): 9.8 nM | IC50 [1]: 11000 nM

CC(C)(C)CN1CCC2(CC1)CN(c1ccccc1Nc1nnc(-c3cccc(Cl)c3)s1)c1c(O)ccc(Cl)c12
IC50 (P2Y purinoceptor 1 [13]): 3.6 nM | IC50 [1]: 2600 nM

CC(C)(C)CN1CCC2(CC1)CN(c1ccccc1Nc1nnc(-c3ccc(Cl)cc3)s1)c1c(O)ccc(Cl)c12
IC50 (P2Y purinoceptor 1 [13]): 1.6 nM | IC50 [1]: 1300 nM

CC(C)(C)CN1CCC2(CC1)CN(c1ccccc1Nc1nnc(-c3cnccn3)s1)c1c(O)ccc(Cl)c12
IC50 (P2Y purinoceptor 1 [13]): 1.5 nM | remaining at 10 min [10]: 37% | IC50 [1]: 930 nM

Cc1cc(-c2nnc(Nc3ccccc3N3CC4(CCN(CC(C)(C)C)CC4)c4c(Cl)ccc(O)c43)s2)n(C)n1
IC50 (P2Y purinoceptor 1 [13]): 0.2 nM | remaining at 10 min [10]: 75% | IC50 [1]: 900 nM
